C2C12 statin: suppression of simvastatin myotoxicity. rescue of ATP level, % at 7.49 µM. C2C12 myotubes + simvastatin, ATP luminescence, 48 h; scaled: DMSO 0, geranylgeraniol control 100. 330,000 tested, 0.78% active;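 active = mean ATP rescue above about 67%, or every replicate alone reaching that limit, limit read from the data, passing the limit was not always enough; inconclusive = no clear call, values can overlap the other calls; inactive = mean under the limit and some replicate under it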;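 also: myotubes were challenged with 10 µM simvastatin during compound exposure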
SUMO Mot1 rescue: SUMOylation pathway inhibition by Mot1-301 growth rescue; S. cerevisiae Mot1-301 growth rescue, ATP luminescence, 38.5C; percent above DMSO median, 100 means doubled; growth rescue, % at 18.8 µM; 320,000 tested, 1% active;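 active = every valid replicate shows activation above 250% relative to neutral control wells; inactive = the rest, any valid replicate at or below 250%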;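 also: OY570 slx delta 5 strain wells were the positive control but not used for scaling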
Cneo AK release: causes C. neoformans cell lysis; adenylate kinase release luminescence, 4 h; normalised: neutral wells 0, clomiphene wells 100; lysis activity, % at 15 µM; 360,000 tested, 0.2% active; AID 651654;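 active = mean lysis activity across replicates of at least 80%, whatever share of replicates individually reach that level; inactive = mean lysis activity below 80%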
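Material – Cryptococcus neoformans yeast cells · Quantity – 5 × 10^6 yeast cells/mL · Buffer or medium – YPD medium · Compound – single dose · Timing – 4 h static compound exposure, 37 °C, read 1 h post-reagent · Signal – adenylate kinase release luminescence · Read-out basis – lysis from increased AK signal · Benchmarks – Clomiphene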
Efflux pump inh: antifungal efflux pump inhibition, Nile Red retention. S. cerevisiae Candida pump triplex. inhibition, % at 10 µM. 330,000 tested, 0.44% active. AID 485275;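 active = plate passing quality check with inhibition over a set limit, or well fluorescence over plate mean plus 4 SD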;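 also: Nile Red retained in pooled yeast measured as flow cytometry median fluorescence; 0% = buffer negative control and 100% = Enniatin B positive control; higher means more Nile Red kept so more efflux inhibition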
Yeast cmpd fluor: compound fluorescence in yeast efflux pump counter-screen; shares compounds with Efflux pump inh; S. cerevisiae AD/pABC3, flow cytometry; fluorescence ratio to DMSO, % at 10 µM; 1,700 tested, 4% active;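 active = fluorescence ratio to DMSO above its plate's cutoff, the plate mean ratio plus 5 SD, cut at about 210% in these data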;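 also: unstained yeast with no Nile Red so the signal is compound autofluorescence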
CaMdr1 efflux inh: inhibitors of Candida albicans Mdr1 efflux pump; shares compounds with Efflux pump inh; S. cerevisiae AD/CaMDR1, Nile Red efflux, flow cytometry; inhibition, % at 10 µM; 1,700 tested, 1% active; AID 588518; in the data active = inhibition above about 26%;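 also: 0% = DMSO vehicle and 100% = reference inhibitor; higher means more Nile Red retained so more efflux inhibition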
CaCdr2 efflux inh: Candida Cdr2 efflux pump inhibition | shares compounds with Efflux pump inh | S. cerevisiae AD/CaCDR2, Nile Red retention, flow cytometry | Nile Red retention ratio vs DMSO, % at 10 µM | 1,700 tested, 4% active; in the data active = Nile Red retention ratio vs DMSO above about 190%;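 also: higher ratio means more blocking of Cdr2 efflux of the dye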
Cdr1 pump inh: Candida Cdr1 efflux pump inhibition; S. cerevisiae AD/CaCDR1, Nile Red efflux, flow cytometry; AID 588522; 1,700 tested, 1% active; shares compounds with Efflux pump inh; inhibition, % at 10 µM;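 active = inhibition above the screen-wide mean plus twice its standard deviation, cut at about 32% in these data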
* marks the source's active call; other numbers are inactive results; ? = inconclusive; nt = not tested or not shown; + = active, no number. The list is not random: actives were taken first. Their share in the collection is about 1.8%.

SMILES	C2C12 statin	SUMO Mot1 rescue	Cneo AK release	Efflux pump inh	Yeast cmpd fluor	CaMdr1 efflux inh	CaCdr2 efflux inh	Cdr1 pump inh
CC1Cc2cc(S(=O)(=O)NCc3ccccc3)ccc2N1C(=O)C1CCC1 (centres undefined)	-22.9	-9.9	-2.8	0.0	100.3	-0.4	105.1	-0.1
Cc1csc(NC(=O)c2cccc(Cn3nc(C)c(Br)c3C)c2)n1	8.3	-0.5	-0.7	0.0	nt	nt	nt	nt
COc1ccc(OC)c(Nc2nc3nonc3nc2N2CCCCC2)c1	-17.2	-27.8	-12.8	6.7*	90.5	0.0	112.0	-0.1
[N-]=[N+]=NC(c1ccccc1)c1nc2ccccc2[nH]c1=O (centres undefined)	1.9	-10.0	-0.2	-0.1	nt	nt	nt	nt
CCC1(c2ccccc2)NC(=O)N(CC(=O)N(C)Cc2ccccc2)C1=O (centres undefined)	-2.7	12.0	1.5	1.1*	98.9	-0.3	112.4	-0.1
CN1/C(=C\C=C2/SC(=S)NC2=O)C(C)(C)c2ccccc21	-47.1	14.3	nt	0.8*	169.7	1.7	188.0	0.6
O=C(COC(=O)c1ccc(S(=O)(=O)N2CCCCC2)cc1)NCc1ccco1	1.3	-10.5	0.4	1.6*	103.1	-0.1	102.9	0.0
CCCCCCN1C[C@H](O)[C@@H](n2cc(COC(=O)c3ccccc3)nn2)C[C@@H]1c1ccc(C)cc1	-6.0	nt	3.9	nt	nt	nt	nt	nt
COc1ccc2[nH]c3c(C)c4ccncc4c(C)c3c2c1	-417.7	-12.6	0.0	2.8*	125.1	0.0	102.9	-0.1
CC(C)CSc1nc2c(c(=O)[nH]c(=O)n2C)n1CC(O)COc1cccc2ccccc12 (centres undefined)	nt	nt	-2.4	nt	nt	nt	nt	nt
COC(=O)c1ccc(CNC(=O)COC(=O)CCC2CCCC2)cc1	nt	19.5	nt	16.6*	114.6	-0.1	114.4	0.2
CS(=O)(=O)Nc1ccc2c(c1)[C@H]1C[C@H](CC(=O)N3CCc4ccccc4C3)O[C@@H](CO)[C@H]1O2	0.9	nt	-2.6	nt	nt	nt	nt	nt
COc1ccc(NC(=O)Cn2cc(S(=O)(=O)Cc3ccccc3)c3ccccc32)c(OC)c1	nt	4.7	nt	9.6*	105.0	-0.1	99.3	-0.3
O=C(Cn1cncn1)N/N=C/c1ccc(Cl)cc1	4.1	14.2	2.5	9.7*	95.0	-0.2	91.4	-0.1
COc1ccc(-n2c(-c3ccc(Cl)cc3)c[n+]3c2CCc2ccccc2-3)cc1	-192.1	-13.7	nt	0.1	nt	nt	nt	nt
CCOC(=O)c1sc2ncnc(N3CCN(C)CC3)c2c1C	nt	10.4	nt	-0.1	nt	nt	nt	nt
COc1ccc2c(c1)OC[C@H]1[C@H]2N2C(=O)c3ccc(F)cc3NC(=O)[C@@]2(C)[C@H]1c1ccccc1	nt	nt	-3.8	nt	nt	nt	nt	nt
C=CC1c2cc(OC)c(OC)cc2CC(C)N1Cc1ccc(OC)cc1 (centres undefined)	nt	nt	-0.7	nt	nt	nt	nt	nt
CN(CCc1ccccn1)C(=O)c1ccc(OC(F)(F)F)cc1	nt	-18.1	nt	0.8*	97.6	0.1	107.2	-0.1
CCn1cc(C(=O)O)c(=O)c2cnc(N3CCN(C(=S)NC(=O)c4ccccc4)CC3)nc21	nt	870.4	nt	0.8*	93.4	-0.1	97.7	-0.1
O=C(NN1C(=O)/C(=C/c2ccc(O)c(O)c2)SC1=S)c1ccccc1	-2.5	-25.9	-3.6	3.4*	115.9	0.1	118.4	0.5
COc1ccc(Cn2nnc3c(=O)[nH]c(C4CCN(S(=O)(=O)c5ccc(C)cc5)CC4)nc32)cc1	-0.3	-11.5	0.9	0.1	111.5	0.1	109.9	0.2
CC1CCC(C(C)C)C(OC(=O)COC(=O)c2ccc(N)cc2)C1 (centres undefined)	nt	20.6	nt	0.1	nt	nt	nt	nt
COc1ccc(-c2ccc3c(c2)S(=O)(=O)c2cccc(C(=O)NC4CCCCC4)c2C3=O)cc1OC	-1.0	9.6	0.4	1.1*	85.5	0.3	120.8	-0.1
COc1ccc(N(CC(=O)Nc2ccc(C)c(C)c2)S(=O)(=O)c2c(C)noc2C)cc1	-1.8	5.6	-1.6	0.0	nt	nt	nt	nt
SMILES	C2C12 statin	SUMO Mot1 rescue	Cneo AK release	Efflux pump inh	Yeast cmpd fluor	CaMdr1 efflux inh	CaCdr2 efflux inh	Cdr1 pump inh
CCOc1cccc(N(C(=O)CCC(=O)Nc2cc(C)on2)C(C(=O)NC(C)(C)C)c2ccc(OC)cc2)c1 (centres undefined)	-23.1	27.9	6.4	0.5*	110.0	0.0	120.4	-0.1
O=c1c(-c2ccccc2)c(O)c2cccc3c2n1CCC3	nt	42.1	135.1	0.2	nt	nt	nt	nt
CC1Cc2cc(S(=O)(=O)NCCC(=O)NCc3ccc(F)cc3)ccc2N1C(=O)C1CC1 (centres undefined)	2.5	-6.7	nt	-0.1	nt	nt	nt	nt
O=C(NCC1CC1)[C@H]1[C@H](CO)[C@H]2Cn3c(ccc(-c4ccccc4)c3=O)[C@@H]1N2Cc1nccs1	5.0	nt	-0.8	nt	nt	nt	nt	nt
O=C(/C=C/c1ccccc1[N+](=O)[O-])Nc1cccc(S(=O)(=O)NC2=NCCCCC2)c1	7.4	nt	-5.0	-0.5	nt	nt	nt	nt
CC(=O)Nc1cccc(NC(=O)c2cc(-c3cccnc3)nc3ccc(Cl)cc23)c1	nt	224.5	nt	1.4*	91.0	-0.2	112.4	-0.2
O=C(c1cc2c(s1)CCCC2)N1CCN(S(=O)(=O)c2ccccc2C(F)(F)F)CC1	nt	182.4	nt	6.7*	108.3	-0.3	105.7	0.1
COc1ccc(CCOC(=O)c2ccc(N)c([N+](=O)[O-])c2)cc1	0.1	3.0	-0.6	6.6*	102.2	-0.2	nt	-0.1
Cc1cc(C)n2nc(SCc3nnc(-c4cccs4)o3)nc2n1	nt	-22.3	nt	-0.2	nt	nt	nt	nt
Cc1cc(C)cc(NC(=O)C2CC(=O)n3ncnc3N2)c1 (centres undefined)	3.1	-18.9	nt	-0.3	nt	nt	nt	nt
CCCSc1nnc(-c2c[nH]c3ccccc23)n1CC	-25.7	13.5	2.3	0.1	nt	nt	nt	nt
CC(C)NC(=O)Nc1cccc2c1O[C@H](CN(C)S(=O)(=O)c1ccc(F)cc1)[C@H](C)CN([C@H](C)CO)C2=O	-7.2	nt	7.8	nt	nt	nt	nt	nt
CCCSc1nnc(-c2c[nH]c3ccccc23)n1C	-16.5	-1.0	1.4	0.5*	80.1	-0.2	93.2	-0.4
CN1CCN(C(=O)c2ccccc2-c2ccccc2C(=O)O)CC1	-0.3	3.7	-0.6	6.7*	101.8	-0.3	78.2	0.0
CC(=O)N1CCN(C(=O)c2cccc(S(=O)(=O)N3c4ccccc4CC3C)c2)CC1 (centres undefined)	2.1	-12.2	-0.9	0.1	nt	nt	nt	nt
COc1cccc(NC(=O)CSCc2cc(=O)n3ccsc3n2)c1	14.3	-4.3	-8.7	-0.1	nt	nt	nt	nt
CN(CCc1ccccn1)C(=O)c1cccnc1Oc1ccc(Cl)cc1	3.7	3.8	15.1	-0.1	nt	nt	nt	nt
C[C@@H]1CN([C@@H](C)CO)C(=O)c2cccc(NC(=O)Nc3ccc4c(c3)OCO4)c2O[C@H]1CN(C)C(=O)NC1CCCCC1	-0.2	nt	-0.1	nt	nt	nt	nt	nt
C[C@@H]1CN([C@@H](C)CO)C(=O)c2cc(NC(=O)NC3CCCCC3)ccc2O[C@@H]1CN(C)S(=O)(=O)c1ccccc1	-12.3	nt	-1.1	nt	nt	nt	nt	nt
COc1ccc(C(C(=O)NC(C)(C)C)N(C(=O)CCC(=O)Nc2cc(C)on2)c2cccc(F)c2)cc1 (centres undefined)	8.6	16.5	0.1	0.4	87.6	-0.2	102.2	-0.1
Cc1cc(=O)n2c(-c3ccccc3C)n[nH]c2n1	nt	-6.7	4.0	-0.1	nt	nt	nt	nt

High-throughput results from PubChem.
